Measurements reported in publication PMC3583367 (ACS medicinal chemistry letters, 2013).

Experiments:
[1] = tested on: human breast and pancreatic cancer cell lines; assay: MTS proliferation assays, statements over the cell line panel; format: cell-based; conditions: for antiproliferative activity (in words): MCF-7, MDA-MB-231, AsPC1, Panc-1, MTS assays
[2] = tested on: MDA-MB-231 breast cancer cells; assay: Cellular morphological changes under light microscopy; format: cell-based, human; conditions: MDA-MB-231, 48 h, 1 μM, 5 μM and 10 μM
[3] = tested on: MDA-MB-231 xenograft tumors; assay: MDA-MB-231 xenograft tumor growth model; format: in vivo, mice
caspase-3 = assay: Western blot of cleaved caspase-3 in MDA-MB-231 cells; format: cell-based, human; conditions: MDA-MB-231, Western blot
Method in brief: (§1)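 Protein expression in MDA-MB-231 cells was analysed by Western blot after treatment with test compound. Band intensities were quantified by densitometry over three independent experiments, with significance marked at p < 0.05 and p < 0.01.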

STAT3 promoter activity = assay: STAT3 dual luciferase reporter assay; format: cell-based, human; conditions: 24 h pre-treatment
Method in brief: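 MDA-MB-231 cells were transiently transfected with the pSTAT3-Luc reporter vector and pretreated with test compound at different concentrations for 24 h. STAT3 promoter activity was then read by luciferase.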

cyclin D1 = assay: Western blot of cyclin D1 in MDA-MB-231 cells; format: cell-based, human; conditions: MDA-MB-231, Western blot
Method in brief: as §1

STAT3 = assay: Western blot of total and phosphorylated STAT3 in MDA-MB-231 cells; format: cell-based, human; conditions: MDA-MB-231, 24 h
Method in brief: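 MDA-MB-231 cells were treated with different doses of test compound for 24 h, then probed by Western blot for total STAT3 and Tyr-705 phospho-STAT3. Bands were quantified by densitometry over three independent experiments, with significance at p < 0.05 and p < 0.01.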

[4] = tested on: MDA-MB-231 breast cancer cells; assay: Annexin V-based flow cytometry apoptosis measurement; format: cell-based, human; conditions: MDA-MB-231, dose-dependent
[5] = Signs of toxicity in mice; format: in vivo; conditions: 75 mg/kg

CN1CCC(Oc2ccc(Cl)cc2C(=O)Nc2ccc([N+](=O)[O-])cc2Cl)CC1 [Compound 4]
fold loss of antiproliferative activity in comparison with analogue 10 ([1]; vs analogue 10): 10 fold

O=C(Nc1ccc([N+](=O)[O-])cc1Cl)c1cc(Cl)ccc1OC1CCNCC1 [Compound 10]
cell proliferation and apoptosis with cellular morphological changes [2]: significantly inhibited cell proliferation and induced apoptosis

O=C(Nc1ccc([N+](=O)[O-])cc1Cl)c1cc(Cl)ccc1OCCF [Compound 3]
antiproliferative activity (in words) [1]: no significant effects

CC(=O)Nc1ccc(NC(=O)c2cc(Cl)ccc2OC2CCNCC2)c(Cl)c1 [Compound 20]
antiproliferative activity (in words) [1]: significant loss of the antiproliferative activity

NCCOc1ccc(Cl)cc1C(=O)Nc1ccc([N+](=O)[O-])cc1Cl [Compound 11]
cell proliferation and apoptosis with cellular morphological changes [2]: significantly inhibited cell proliferation and induced apoptosis | inhibition of xenograft tumor growth, i.p. ([3]; 7.5 mg/kg i.p., compared with 12.5 mg/kg niclosamide): better effect in inhibiting tumor growth | growth of xenograft tumors, oral administration ([3]; 25 mg/kg p.o., more efficacious than niclosamide at 75 mg/kg): significantly reduced | xenograft tumor growth in vivo (both i.p. & p.o.) ([3]; nude mice bearing MDA-MB-231 xenografts): significantly suppressed | cleaved caspase-3 (caspase-3): induced | decrease of STAT3 promoter activity (STAT3 promoter activity; 10 μM, MDA-MB-231, compared with control): approximately 32% | cyclin D1 (cyclin D1): downregulated | phosphorylated STAT3 (p-STAT3) at Tyr-705 (STAT3): suppressed | total STAT3 level (STAT3): reduced | apoptosis (annexin V, flow cytometry) [4]: activated apoptosis | signs of toxicity [5]: did not show significant signs of toxicity

CS(=O)(=O)Nc1ccc(NC(=O)c2cc(Cl)ccc2OC2CCNCC2)c(Cl)c1 [Compound 19]
antiproliferative activity (in words) [1]: significant loss of the antiproliferative activity

O=C(Nc1ccc([N+](=O)[O-])cc1Cl)c1cc(Cl)ccc1O [Compound 1, niclosamide, reference compound]
cell proliferation and apoptosis with cellular morphological changes [2]: significantly inhibited cell proliferation and induced apoptosis | STAT3 promoter activity (in words) (STAT3 promoter activity; 20 μM, MDA-MB-231): suppressed | phosphorylated STAT3 (p-STAT3) at Tyr-705 (STAT3): suppressed | total STAT3 level (STAT3): reduced | apoptosis (annexin V, flow cytometry) [4]: activated apoptosis
